High-throughput results from PubChem.
FLuc act counter = firefly luciferase counter-screen for stimulation assays; P08659; ATPlite luciferase biochemical, luminescence, 10 min; 0 = ATP-free wells, 1 = DMSO control; activation factor at 10 µM; 200,000 tested, under 10 active;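 active = luciferase activation factor, scaled between plate controls, of at least 2 with compound at 10 µM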
Target sequence (P08659 whole entry, looked up): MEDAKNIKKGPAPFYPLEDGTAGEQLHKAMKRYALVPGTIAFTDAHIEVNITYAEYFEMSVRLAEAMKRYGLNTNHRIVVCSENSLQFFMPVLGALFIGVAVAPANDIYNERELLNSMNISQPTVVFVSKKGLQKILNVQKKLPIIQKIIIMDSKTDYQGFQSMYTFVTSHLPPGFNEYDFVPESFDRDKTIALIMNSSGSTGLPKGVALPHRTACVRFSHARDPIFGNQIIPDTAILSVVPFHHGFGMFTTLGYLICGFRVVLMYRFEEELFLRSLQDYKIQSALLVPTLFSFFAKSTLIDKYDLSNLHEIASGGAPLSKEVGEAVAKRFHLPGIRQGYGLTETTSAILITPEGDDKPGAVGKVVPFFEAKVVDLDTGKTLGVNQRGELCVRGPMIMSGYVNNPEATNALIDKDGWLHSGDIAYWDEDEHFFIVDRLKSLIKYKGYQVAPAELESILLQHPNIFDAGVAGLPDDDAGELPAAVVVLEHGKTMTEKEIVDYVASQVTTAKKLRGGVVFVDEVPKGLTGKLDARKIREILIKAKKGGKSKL
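assay system = Luciferase/luciferin detection reagent, cell-free biochemical luciferase assay | also added = ATP substrate | times = 10 min post-reagent at room temperature | measured by = luminescence from luciferase reaction | measure = luciferase activation, seen as luminescence increase over controls | benchmarks = low control with PBS replacing ATP, high control enzyme plus ATP without compound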
ABCG2 block = inhibitors of human ABCG2 transporter, ABCB1 counter-screen | IgMXP3 cells, JC-1 efflux, flow cytometry | inhibition, % at 6.6 µM | 190,000 compounds, 0.1% hits;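 active = inhibition above 80%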;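 also: 0% = DMSO and 100% = nicardipine control wells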
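Test system: ABCG2 IgMXP3 and barcoded ABCB1 CCRF-Adr cell mix; Schedule: cells with compound and JC-1, 10 min at 25 °C, rotating, no wash; Technique: flow cytometry of retained JC-1 fluorescence; Measure: % inhibition of efflux relative to nicardipine and DMSO; Controls: nicardipine high and DMSO low controls.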
Redox H2O2 prof = compounds producing H2O2 with reducing agent – biochemical, NIH compound library profiling, artefact control for MLSCN library redox annotation, primary screen | DTT-dependent redox cycling H2O2, phenol red/HRP absorbance; 100% = 100 µM peroxide control, 0% = buffer | activation, % at 10 µM | 200,000 compounds, 0.03% hits | AID 878;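 active = activation of at least 50% relative to the plate's high and low controls in the primary single-dose screen; inactive = activation below 50%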;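 also: compound incubated with DTT at 0.8 mM final as the reducing agent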
Measles CPE = protection of cells from measles virus; Measles virus-infected cells, CPE protection, absorbance; protection (pct of control), % at 4 µM; 140,000 compounds, 1.5% hits; AID 841; in the data active = protection mostly above about 24%, no sharp cut-off; inactive = mostly below about 26%
FLuc inhib CS = inhibits firefly luciferase, flagging false hits in luciferase inhibition screens; ATPLite firefly luciferase biochemical luminescence, 10 min; inhibition, % at 10 µM; 200,000 compounds, 1.5% hits; P08659;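 active = inhibition above about 50% when tested at 10 µM, limit read from the data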
ABCB1 inh = inhibitors of human ABCB1 transporter, ABCG2 counter-screen; 190,000 compounds, 0.067% hits; CCRF-Adr cells, JC-1 efflux, flow cytometry; inhibition, % at 6.6 µM; in the data active = inhibition above about 40%;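 also: 0% = vehicle and 100% = reference inhibitor; higher value means more JC-1 retained so stronger ABCB1 efflux block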
An asterisk follows results filed as active; · = no result given. Sampled rows, rich in hits. Any-hit rate of the full collection: about 2.7%.

SMILES	FLuc act counter	ABCG2 block	Redox H2O2 prof	Measles CPE	FLuc inhib CS	ABCB1 inh
C=CCN=C1NN=C(c2cc(C)n(CC=C)c2C)CS1	0.1	41	1	33	92*	0
Cc1ccc(OCc2nc(-c3ccc(Cl)cc3)n[nH]2)cc1	1	3	2	33*	-4	0
CN(C)N1C(N)=C(C#N)C(c2ccccc2)C2=C1CCCC2=O (configuration not stated)	1.1	1	0	·	-8	1
CCCCOc1ccc(C(=O)C(CN2CCOCC2)c2ccccc2)cc1 (configuration not stated)	1.1	2	0	41*	-8	2
O=C(CCC(=O)Nc1ccccc1Cl)NNC(=O)c1ccccc1[N+](=O)[O-]	1	0	-1	·	-2	0
Cc1cccc(OCC(=O)Nc2ccc3c(c2)OCO3)c1C	0.9	40	1	2	7	1
NC(=O)COC(=O)CC(NC(N)=O)c1ccc(Cl)cc1 (configuration not stated)	1.1	20	1	37*	-6	1
O=C(OCCN1CCCC1=O)c1cc(F)c(F)c(F)c1F	1	2	0	5	-4	0
CC(NS(=O)(=O)c1ccccc1)C(c1cccs1)N1CCN(c2ccccc2)CC1 (configuration not stated)	1	13	-1	2	-4	1
CN(C)c1ccc(/C=N/NC(=O)c2ccnn2C)cc1	0.5	2	0	·	46	0
CC(C)NC(=O)c1cc2c(s1)CCCC2	1	22	2	10	5	2
COC(=O)c1ccc2nc(NC(=O)C3CCCCC3)sc2c1	1	2	1	·	2	0
COc1ccc(-n2c(C)cc(C(=O)Cn3nc(C(=O)O)c4ccccc4c3=O)c2C)cc1	1	-1	0	11	1	0
Fc1ccc(-n2nnc(-c3cnc4ccccc4c3)n2)cc1	0.3	4	0	·	74*	1
CCCCNC(=S)NNC(=O)c1ccco1	1	1	-2	13	-4	1
C=CCNC(=O)c1cc(C(=O)C(C)c2ncc(C(F)(F)F)cc2Cl)c[nH]1 (configuration not stated)	1	7	-1	·	2	0
CS(=O)(=O)c1ccc(C(=O)OCC(=O)NC(=O)C2CCCCC2)cc1[N+](=O)[O-]	1.1	29	-1	·	-9	4
CC(C)NC(=O)NC(=O)CSc1nncs1	1.1	1	-1	·	-6	0
CC(C)C(=O)Nc1cccc(C(=O)OCC(=O)c2ccc(Cl)cc2Cl)c1	0.5	5	0	5	54*	1
O=C(/C=C/c1ccco1)Nc1cccc(NC(=O)/C=C/c2ccco2)n1	0.5	-10	1	8	52*	-1
COc1ccc2nc(NC(=O)c3ccoc3C)sc2c1	0.5	14	1	9	51*	0
COc1ccc(NC(=O)c2cc3ccccc3o2)cc1	0.5	1	-1	20	53*	0
Cn1cccc1C(=O)C(=O)Nc1ccc(Cl)cc1	0.4	14	-12	41*	62*	1
COc1ccc2c(c1)O/C(=C\c1sccc1C)C2=O	0.1	-3	0	9	86*	-1
Cc1cccc(Nc2nnc(SCC(=O)Nc3ccc(C(=O)O)cc3)s2)c1	0.3	-3	-2	·	68*	-1
SMILES	FLuc act counter	ABCG2 block	Redox H2O2 prof	Measles CPE	FLuc inhib CS	ABCB1 inh
CSc1n[nH]c(NCc2ccc(Cl)cc2)n1	0.8	4	0	4	19	0
CCN(CC)C(=O)N1CCn2c(nc3ccccc32)C1	1	8	3	20	0	2
CCC(CC)c1nnc(NC(=O)c2cccnc2SC)s1	1.1	6	-2	·	-7	1
Cc1c(NC(=O)Cc2noc3ccccc23)cccc1[N+](=O)[O-]	1	2	-1	·	-5	0
O=C(COc1ccc(F)cc1)NCC1CCCO1 (configuration not stated)	1	4	1	43*	-4	0
Cc1ccnc(NC(=O)CCC(=O)N(CC(=O)NC(C)(C)C)c2ccc3c(c2)OCCO3)c1	1.1	1	0	·	-6	0
COc1ccc(-c2nsc3c(N4CCCC4)ncnc23)cc1	0.1	12	4	17	86*	1
O=C(Nc1ccc2nc(-c3cccs3)[nH]c2c1)c1cccs1	0.4	1	0	17	61*	0
COC(=O)C1=C(NC(=O)c2ccccc2[N+](=O)[O-])CCS1	1	1	-1	·	-1	0
COC(=O)CC1=NN(c2nc3ccccc3s2)C(=O)/C1=C/N(C)C	0.3	0	-1	·	72*	-1
O=c1c2ccccc2cnn1CCOc1ccccc1	0.2	1	0	12	83*	0
Cc1ccc(N(CC(=O)NC2CCCC2)C(=O)c2c(C)noc2C)cc1C	1	1	4	12	-5	0
COC(=O)C1CC(O)CN1C(=O)NC1CCCCC1 (configuration not stated)	1	8	-1	·	-1	0
Cc1ccc(C(=O)O/N=C(\N)c2ccc(Br)cc2)cc1	0.7	15	0	11	30	-1
CC(/C=N/NC(=O)c1cccs1)=C\c1ccccc1	0.2	24	0	·	76*	-2
CNC(=O)[C@@H]1C[C@H]1[C@@H](NC(=O)OCc1ccccc1)c1ccccc1	1	2	0	14	-3	1
O=C(Nc1nc2ccccc2[nH]1)c1cc2ccccc2o1	0.3	0	0	·	75*	0
CC(C)c1ccc(Nc2nnc(SCC(=O)Nc3ncc(S(=O)(=O)c4ccc([N+](=O)[O-])cc4)s3)s2)cc1	0.3	-3	-2	·	73*	-1
Cc1cc(C(=O)CN2C(=O)C3CC=CCC3C2=O)c(C)n1-c1ccccc1 (configuration not stated)	0.3	-1	-1	6	74*	-2
Cc1ccc(NC(=O)CCNC(=O)c2ccco2)cc1F	1.1	6	-2	·	-5	0
COc1ccc(-c2cnnc(N/N=C/c3ccc(O)cc3)n2)cc1	0.3	11	0	·	73*	0
COc1ccc(/C=C/C(=O)Nc2ccccc2C(=O)O)cc1	0.1	0	0	·	95*	0
COc1ccc(N2CCN(Cc3nc4ccccc4n3C)CC2)cc1	1	5	0	37*	-5	1
O=C(CSc1ncn[nH]1)c1ccc(OC(F)F)cc1	1	3	0	·	3	0
CN(C)S(=O)(=O)NCc1ccc2c(c1)OCO2	1	0	1	14	-3	0
